# HKDC1 inhibitor: blocks human hexokinase HKDC1 activity. Q2TB90. hit rate 0.16% among 340,000. inhibition, % at 20 µM. recombinant HKDC1, G6PDH/diaphorase resazurin coupled fluorescence;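 active = inhibition above about 35% when tested at 20 µM, limit read from the data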;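 also: plate controls were DMSO wells with enzyme for no effect and DMSO wells lacking enzyme for full effect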
#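 Assay system – recombinant HKDC1 (HK5) hexokinase enzyme, produced in-house · Input – HKDC1 at 5 µg/mL · Reagent – glucose plus 1 mM ATP as hexokinase substrates · Timing – 90 min reaction incubation at room temperature, dark · Measured by – G6PDH/diaphorase-coupled fluorescence, 1 mM NADP, 100 µM resazurin, 525/613 nm · Benchmarks – DMSO-enzyme wells negative, buffer-substituted wells positive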
# Autophagy mod: alters autophagy in cells. MEF GFP-LC3 puncta imaging; test concentration mostly 10 µM. calls only at 10 µM (by protocol). hit rate 0.98% among 190,000. AID 463193;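 active = percentage of spot-positive cells more than 3 SD above its plate mean, without a fluorescence outlier flag or 80% toxicity; inconclusive = no clear call, values can overlap the other calls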;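 also: spot-positive cell cutoff set from DMSO-treated cells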
# PERK inhibitor: inhibitors of human PERK kinase; CHO PERK-DD fusion, SEAP luminescence translation reporter; inhibition, % at 5.6 µM; hit rate 0.17% among 220,000; AID 1416;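 active = inhibition above the mean inhibition of all tested compounds plus 3 SD, set separately per screening campaign, cut at about 2.9% in these data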;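 also: PERK kinase domain activated by AP20187 dimerizer at 100 nM; 0% = DMSO with dimerizer and 100% = rapamycin at 8.4 µM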
# HSV augment: HSV replication enhancement. HSV replication augmentation in cells, fold increase. maximum fold increase. hit rate 0.005% among 220,000; in the data active = maximum fold increase above about 1.5; inconclusive = no clear call, values can overlap the other calls; tested in PC3 cells
# Dynein cargo inh: dynein cargo transport inhibition. 3617.4 mouse cells, GR-EGFP nuclear translocation imaging; test concentration mostly 20 µM; stimulated with dexamethasone, 1 µM; active compounds read low. z-score, hits read low. hit rate 0.47% among 220,000. AID 1381;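 active = plate z-score of nuclear minus cytoplasmic receptor signal below a set negative limit, without overly bright fluorescence or cell loss, cut at about -3.5 in these data, passing the limit was not always enough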;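 also: z-score of nuclear minus cytoplasmic ring GR-EGFP intensity difference per well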
#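 Medium: Induction medium lacking tetracycline, stripped serum | Probe or stimulus: 1.0 µM final dexamethasone stimulus | Schedule: 48 h induction, then 1 h compound, then 30 min agonist, 37 °C | Signal: Automated 10x imaging of fixed Hoechst-stained cells | Evaluation: Per-cell GR-EGFP intensity, nucleus versus surrounding cytoplasmic ring, well-averaged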
# TbHK1 inh: blocks Trypanosoma brucei hexokinase 1 activity; inhibition, % at 10 µM; hit rate 0.11% among 220,000; AID 1430; recombinant TbHK1, G6PDH-coupled NADH A340;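 active = inhibition of 50% or more in the single-dose primary screen; inactive = inhibition below 50%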
# An asterisk follows results filed as active; i = inactive; ? = inconclusive; · = no result shown; + = active, no number. Sampled rows, rich in hits. Any-hit rate of the full collection: about 1.2%.
SMILES,HKDC1 inhibitor,Autophagy mod,PERK inhibitor,HSV augment,Dynein cargo inh,TbHK1 inh
CCOC(=O)c1c(C)[nH]c(C(=O)OCC(=O)NCc2ccc(OC)c(OC)c2)c1C,-5,·,·,·,·,·
CC(NCCC(c1ccccc1)c1ccccc1)c1ccccc1 (configuration not stated),1,+,-1,i,-0.4,13
CCOc1ccc(NC(=O)c2nn(C)cc2Br)cc1,-6,i,0,i,-0.1,7
C/C(CC1CC2=C(CC1(C)C)C(C)(C)CCC2)=N\NC(N)=S (configuration not stated),2,+,-1,i,0.65,7
CCOC(=O)c1c(NC(=O)CC)sc(C(=O)NC2CCCC2)c1C,-5,·,·,·,·,·
O=C(Nc1nccs1)c1cc2sccc2n1Cc1ccc(Cl)cc1,-4,+,0,i,1.8,-16
CC1(C(=O)Nc2ccccc2)Cc2ccccc2C(=O)O1 (configuration not stated),-8,+,0,i,-1.1,-10
COC(=O)c1ccc(NCc2cc(O)ccc2O)cc1O,25,·,·,·,·,·
O=C1C(Cl)=C(NCCCO)C(=O)c2ccccc21,1,i,0,i,-0.18,-10
COc1ccc(CCNC(=O)CC(c2ccccc2)c2cc(C)ccc2O)cc1OC (configuration not stated),0,·,·,·,·,·
COc1cc(C(=O)NCCC(=O)NCCN2CCCCCC2)cc(OC)c1OC,-11,i,1,i,1.2,4
CC1=NN(c2ccccc2)C(=O)/C1=C/C=C/c1ccc(N(C)C)cc1,7,i,1,i,0.72,-9
Cc1ccccc1OCc1nc2ccccc2c(=O)n1/N=C/c1cn[nH]c1-c1ccccc1,11,+,-1,i,0.28,-1
COc1ccc(CNC(=O)C(=O)NCC2OCCCN2S(=O)(=O)c2cccs2)cc1 (configuration not stated),7,·,·,·,·,·
Cc1ccsc1/C=N/NC(=O)c1ccncc1,0,i,0,i,1.3,-39
O=S(=O)(c1cnc(Cl)c(Cl)c1)N1CCc2ccccc21,20,·,0,i,-4.3*,-8
Cc1cccc(SC2CCN(Cc3nc(CC4CC4)no3)CC2)c1,0,i,2,i,-0.06,-6
O=C(NC(=S)Nc1ccc2oc(=O)ccc2c1)c1ccccc1F,-1,·,3.7*,i,-0.67,-20
COc1cc(C2C(C(=O)OC(C)C)=C(C)Nc3ncnn32)cc(OC)c1OC (configuration not stated),-1,+,-1,i,0.35,-4
Cc1ccc2c(c1C)NC(C(=O)O)C1CC=CC21 (configuration not stated),38*,·,·,i,·,·
Nc1ccc(Sc2ccc([N+](=O)[O-])cc2)cc1,1,i,1,i,-0.45,-14
O=C1NN(c2ccc(Cl)c(Cl)c2)C(=O)/C1=C/c1cccc(OC(=O)c2cccs2)c1,·,i,1,i,-3.8*,7
C=CCSc1nc2ccccc2n1C(=O)/C=C/c1ccc(OC)c(OC)c1,5,i,0,i,-5.1*,-8
CN1C(=O)C(O)(CC(=O)c2cccnc2)c2ccccc21 (configuration not stated),-2,i,0,i,0.29,1
C=CCSc1nccc(-c2nn(-c3ccc(C)cc3)ccc2=O)n1,2,+,-1,i,-0.97,-20
SMILES,HKDC1 inhibitor,Autophagy mod,PERK inhibitor,HSV augment,Dynein cargo inh,TbHK1 inh
O=C(/C=C/c1cccs1)c1cc(Br)ccc1OC(=O)N1CCOCC1,8,i,-1,i,-4.9*,-23
O=C(/C=C/c1cccc([N+](=O)[O-])c1)c1ccc([N+](=O)[O-])o1,55*,·,·,·,·,·
CCN(C(=O)Cn1nnc(-c2ccccc2)n1)C1CCS(=O)(=O)C1 (configuration not stated),-4,·,·,·,·,·
O=C(NC1=C(Nc2ccc(Cl)cc2)C(=O)c2ccccc2C1=O)c1ccccc1,5,i,0,i,-0.18,-1
COC(=O)CCC(=O)OC1(C)C(=O)C2=CN(C3CC3)C(c3ccc(OC)cc3)=CC2=C(Br)C1=O (configuration not stated),34,·,·,i,·,·
CCOc1ccccc1NC(=O)C1CCN(C(=O)c2cccs2)CC1,3,+,-1,i,-1.2,6
Cc1ccc(NC(=O)CNC(=O)Cc2cccc3ccccc23)c(O)c1,-7,·,·,·,·,·
NS(=O)(=O)c1cccc(NC(=O)CSc2nc3ccccc3c(=O)n2CCCN2CCOCC2)c1,-6,+,2,i,-0.31,-3
Cc1nn(C2CCS(=O)(=O)C2)c(C)c1CN(C)C(=O)c1ccc(S(=O)(=O)N(C)C)cc1 (configuration not stated),-5,·,·,·,·,·
O=[N+]([O-])c1cc2c(cc1/C=N/Nc1nc(Nc3ccccc3)nc(N3CCCCC3)n1)OCO2,-7,+,1,i,0.71,-8
Cc1cccc(NC(=O)c2cnc3ccccn3c2=O)c1,-1,i,3.1*,i,-0.94,-14
CCCCCCCNC(=O)C1(CC2CC(c3ccc(Cl)cc3)=NO2)CCN(C(=O)OC(C)(C)C)CC1 (configuration not stated),-16,·,·,·,·,·
Cc1ccc(Nc2c(-c3cccnc3)nc3ccc(Br)cn23)cc1,-4,+,3,i,0.32,-3
CC1CCN(C(=O)CN2C(=O)C(=O)c3ccccc32)CC1,5,+,1,i,0.75,0
Cc1nc2ccccc2c(=O)n1/N=C/c1ccccc1F,-5,·,·,·,·,·
O=C(Cn1c2ccccc2c(=O)c2ccccc21)N/N=C/c1cc([N+](=O)[O-])ccc1N1CCCCC1,5,+,1,i,-0.33,-7
O=C(CSc1nnc2ccccn12)NNC(=O)c1ccccc1F,-2,·,·,·,·,·
Cc1nc2ccccc2c(=O)n1/N=C/c1ccccn1,-4,i,3.0*,i,-0.24,-4
O=C(CC1(O)C(=O)N(Cc2cccc3ccccc23)c2ccccc21)c1cccnc1 (configuration not stated),0,+,0,i,-0.97,-9
N#CC12C(=O)NC(=O)C1(C#N)C21CCCC1 (configuration not stated),-1,·,·,·,·,·
Cc1ccc(C)c(OCC(=O)Nc2cc(C(=O)O)cc(C(=O)O)c2)c1,-10,i,3.4*,i,0.49,-3
COc1cccc(N2C(=O)Nc3ccc(Br)cc3C2(O)C(=O)NCCN(C)C)c1 (configuration not stated),-3,·,·,·,·,·
COc1cc(CNCc2cc(OC)c(OC)c(OC)c2)cc(OC)c1,4,·,·,·,·,·
O=C(NC1CCCCC1)C1CCN(S(=O)(=O)N2CCCCCC2)CC1,2,i,1,i,0.38,-1
CCOc1ccc(OCCCC(=O)N(CC)CC(=O)Nc2c(F)cccc2F)cc1,-3,·,·,·,·,·
Cc1nc([N+](=O)[O-])c(Sc2nc3ccc([N+](=O)[O-])cc3[nH]2)n1Cc1ccccc1,11,i,0,i,-2.2,-12
Cc1ccc(S(=O)(=O)/N=C2/C=C(Sc3ncn[nH]3)C(=O)c3ccccc32)c(C)c1,·,i,1,i,-3.6*,20
Cn1cc([N+](=O)[O-])c(C(=O)NCc2ccco2)n1,-5,i,3.8*,i,0.73,-4
